Peptide text beside a SMILES is read from it.
Columns and labels:
Type in all cases: cell-based, human
[1] = system: PDO-S (ICC patient-derived organoid); test: Drug sensitivity experiment of organoids; details: by IC50, 24 h, CellTiter-Glo
[2] = system: PDO-K (ICC patient-derived organoid); test: Drug sensitivity experiment of organoids; details: by IC50, 24 h, CellTiter-Glo; for overall sensitivity of the three PDOs: overall across PDO-K, PDO-S and PDO-L
[3] = system: PDO-L (ICC patient-derived organoid); test: Drug sensitivity experiment of organoids; details: by IC50, 24 h, CellTiter-Glo
[4] = system: HIBEpiC cells; test: Membrane potential; details: 1 x 10^5 cells/mL, peptide 2.5, 5, 10, 20 µM, 1 h
Outline: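 A cell suspension at 1 × 10^5 cells/mL was incubated 1 h with peptide at 0 (control), 2.5, 5, 10 or 20 µM. The mixture was then loaded into a folded capillary cell, and zeta potential was read on a NanoZetasizer.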

Compound	rank of therapeutic effect among the drugs, PDO-S [1]	rank of therapeutic effect among the drugs, PDO-K [2]	overall sensitivity of the three PDOs [2]	rank of therapeutic effect among the drugs, PDO-L [3]	change of zeta potential of normal cells after peptide treatment [4]
Nc1ccn([C@@H]2O[C@H](CO)[C@@H](O)C2(F)F)c(=O)n1 [Gemcitabine]	most effective	–	–	–	–
CC(C)C[C@H](NC(=O)[C@H](CC(C)C)NC(=O)[C@H](CCCCN)NC(=O)[C@H](CCCCN)NC(=O)[C@H](CC(C)C)NC(=O)[C@H](CC(C)C)NC(=O)[C@H](CCCCN)NC(=O)[C@H](CCCCN)NC(=O)[C@H](CC(C)C)NC(=O)[C@H](CC(C)C)NC(=O)[C@H](CCCCN)NC(=O)[C@H](CCCCN)NC(=O)[C@H](CC(C)C)NC(=O)[C@@H](N)CC(C)C)C(N)=O [KL-8] (H-LLKKLLKKLLKKLL-NH2)	–	best therapeutic effect	highest sensitivity	best therapeutic effect	no statistically significant changes
CNC(=O)c1cc(Oc2ccc(NC(=O)Nc3ccc(Cl)c(C(F)(F)F)c3)cc2)ccn1 [Sorafenib, reference compound]	–	–	lowest sensitivity	–	–

Source: article PMC12217639 (Scientific Reports, 2025)
